Results from ChEMBL document CHEMBL1157864, “Synthesis of some novel 2-substituted-5-[isopropylthiazole] clubbed 1,2,4-triazole and 1,3,4-oxadiazoles as potential antimicrobial and antitubercular agents” (Eur J Med Chem, 2010).
Converted amounts (≈) assume the structure as drawn.

Key:
Assay type in all cases: functional
Staphylococcus aureus = assay: Antimicrobial activity against Staphylococcus aureus ATCC 11632 after 24 hrs by broth microdilution assay; settings: ATCC 11632, 24 h
Summary of the method: (§1)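 Broth dilution MIC. Stock is 10 mg compound in 1 mL DMSO, serially diluted in Mueller–Hinton broth for bacteria or Sabouraud liquid medium for yeasts and mould. Tubes are inoculated at 10⁵ cfu/mL and incubated at 37 °C for 24 h. Controls are medium alone and medium with DMSO at matching dilutions. MIC is the lowest concentration giving complete growth inhibition.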

Enterococcus faecalis = assay: Antimicrobial activity against Streptococcus faecalis ATCC 14506 after 24 hrs by broth microdilution assay; settings: ATCC 14506, 24 h; summary of the method: as §1
Bacillus subtilis = assay: Antimicrobial activity against Bacillus subtilis ATCC 60511 after 24 hrs by broth microdilution assay; settings: ATCC 60511, 24 h; summary of the method: as §1
Klebsiella pneumoniae = assay: Antimicrobial activity against Klebsiella pneumoniae ATCC 10031 after 24 hrs by broth microdilution assay; settings: ATCC 10031, 24 h; summary of the method: as §1
Escherichia coli = assay: Antimicrobial activity against Escherichia coli ATCC 10536 after 24 hrs by broth microdilution assay; settings: ATCC 10536, 24 h; summary of the method: as §1
Pseudomonas aeruginosa = assay: Antimicrobial activity against Pseudomonas aeruginosa ATCC 10145 after 24 hrs by broth microdilution assay; settings: ATCC 10145, 24 h; summary of the method: as §1
Saccharomyces cerevisiae = assay: Antimicrobial activity against Saccharomyces cerevisiae ATCC 9763 after 24 hrs by broth microdilution assay; settings: ATCC 9763, 24 h; summary of the method: as §1
Candida tropicalis = assay: Antimicrobial activity against Candida tropicalis ATCC 1369 after 24 hrs by broth microdilution assay; settings: ATCC 1369, 24 h; summary of the method: as §1
Aspergillus niger = assay: Antimicrobial activity against Aspergillus niger ATCC 6275 after 24 hrs by broth microdilution assay; settings: ATCC 6275, 24 h; summary of the method: as §1
[1] = system: Mycobacterium tuberculosis; assay: Antimycobacterial activity against Mycobacterium tuberculosis H37Rv after 21 days by broth dilution assay; settings: 504 h
Summary of the method: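 Middlebrook 7H9 broth with 10% albumin-dextrose-catalase and 0.2% glycerol; frozen culture thawed, diluted to 10⁵ cfu/mL and used as inoculum. Compounds taken up in DMSO and diluted twice in broth, 1.3% DMSO final. Incubated at 37 °C. Growth judged by eye against drug-free and inoculum-free controls and isoniazid. MIC is the lowest concentration inhibiting ≥99% of the starting population.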

## CC(C)c1csc(-c2nnc(S)n2/N=C/c2ccc(Br)cc2)n1
Staphylococcus aureus
  MIC: 62.5 µg/mL (≈ 153 µM)
Enterococcus faecalis
  MIC: 125 µg/mL (≈ 306 µM)
Bacillus subtilis
  MIC: 125 µg/mL (≈ 306 µM)
Klebsiella pneumoniae
  MIC: 125 µg/mL (≈ 306 µM)
Escherichia coli
  MIC: 62.5 µg/mL (≈ 153 µM)
Pseudomonas aeruginosa
  MIC: 62.5 µg/mL (≈ 153 µM)
Saccharomyces cerevisiae
  MIC: 125 µg/mL (≈ 306 µM)
Candida tropicalis
  MIC: 62.5 µg/mL (≈ 153 µM)
Aspergillus niger
  MIC: 62.5 µg/mL (≈ 153 µM)
[1]
  MIC: 125 µg/mL (≈ 306 µM)

## COc1cc(/C=N/n2c(S)nnc2-c2nc(C(C)C)cs2)cc(OC)c1OC
Staphylococcus aureus
  MIC: 125 µg/mL (≈ 298 µM)
Enterococcus faecalis
  MIC: 62.5 µg/mL (≈ 149 µM)
Bacillus subtilis
  MIC: 125 µg/mL (≈ 298 µM)
Klebsiella pneumoniae
  MIC: 62.5 µg/mL (≈ 149 µM)
Escherichia coli
  MIC: 62.5 µg/mL (≈ 149 µM)
Pseudomonas aeruginosa
  MIC: 125 µg/mL (≈ 298 µM)
Saccharomyces cerevisiae
  MIC: 62.5 µg/mL (≈ 149 µM)
Candida tropicalis
  MIC: 125 µg/mL (≈ 298 µM)
Aspergillus niger
  MIC: 62.5 µg/mL (≈ 149 µM)
[1]
  MIC: 125 µg/mL (≈ 298 µM)

## Cc1ccc(-c2nnc(-c3nc(C(C)C)cs3)o2)cc1
Staphylococcus aureus
  MIC: 31.2 µg/mL (≈ 110 µM)
Enterococcus faecalis
  MIC: 16 µg/mL (≈ 56.1 µM)
Bacillus subtilis
  MIC: 31.2 µg/mL (≈ 110 µM)
Klebsiella pneumoniae
  MIC: 125 µg/mL (≈ 438 µM)
Escherichia coli
  MIC: 62.5 µg/mL (≈ 219 µM)
Pseudomonas aeruginosa
  MIC: 125 µg/mL (≈ 438 µM)
Saccharomyces cerevisiae
  MIC: 62.5 µg/mL (≈ 219 µM)
Candida tropicalis
  MIC: 125 µg/mL (≈ 438 µM)
Aspergillus niger
  MIC: 31.2 µg/mL (≈ 110 µM)
[1]
  MIC: 16 µg/mL (≈ 56.1 µM)

## COc1ccc(-c2nnc(-c3nc(C(C)C)cs3)o2)cc1
Staphylococcus aureus
  MIC: 31.2 µg/mL (≈ 104 µM)
Enterococcus faecalis
  MIC: 31.2 µg/mL (≈ 104 µM)
Bacillus subtilis
  MIC: 31.2 µg/mL (≈ 104 µM)
Klebsiella pneumoniae
  MIC: 31.2 µg/mL (≈ 104 µM)
Escherichia coli
  MIC: 16 µg/mL (≈ 53.1 µM)
Pseudomonas aeruginosa
  MIC: 16 µg/mL (≈ 53.1 µM)
Saccharomyces cerevisiae
  MIC: 31.2 µg/mL (≈ 104 µM)
Candida tropicalis
  MIC: 31.2 µg/mL (≈ 104 µM)
Aspergillus niger
  MIC: 31.2 µg/mL (≈ 104 µM)
[1]
  MIC: 16 µg/mL (≈ 53.1 µM)

## CC(=O)N1N=C(c2nc(C(C)C)cs2)OC1(C)c1ccc(O)cc1 (stereo not given)
Staphylococcus aureus
  MIC: 16 µg/mL (≈ 46.3 µM)
Enterococcus faecalis
  MIC: 31.2 µg/mL (≈ 90.5 µM)
Bacillus subtilis
  MIC: 31.2 µg/mL (≈ 90.5 µM)
Klebsiella pneumoniae
  MIC: 16 µg/mL (≈ 46.3 µM)
Escherichia coli
  MIC: 16 µg/mL (≈ 46.3 µM)
Pseudomonas aeruginosa
  MIC: 62.5 µg/mL (≈ 181 µM)
Saccharomyces cerevisiae
  MIC: 31.2 µg/mL (≈ 90.5 µM)
Candida tropicalis
  MIC: 31.2 µg/mL (≈ 90.5 µM)
Aspergillus niger
  MIC: 125 µg/mL (≈ 362 µM)
[1]
  MIC: 62.5 µg/mL (≈ 181 µM)

## COc1ccc(C2(C)OC(c3nc(C(C)C)cs3)=NN2C(C)=O)cc1 (stereo not given)
Staphylococcus aureus
  MIC: 31.2 µg/mL (≈ 86.9 µM)
Enterococcus faecalis
  MIC: 125 µg/mL (≈ 348 µM)
Bacillus subtilis
  MIC: 31.2 µg/mL (≈ 86.9 µM)
Klebsiella pneumoniae
  MIC: 125 µg/mL (≈ 348 µM)
Escherichia coli
  MIC: 125 µg/mL (≈ 348 µM)
Pseudomonas aeruginosa
  MIC: 125 µg/mL (≈ 348 µM)
Saccharomyces cerevisiae
  MIC: 4 µg/mL (≈ 11.1 µM)
Candida tropicalis
  MIC: 8 µg/mL (≈ 22.3 µM)
Aspergillus niger
  MIC: 8 µg/mL (≈ 22.3 µM)
[1]
  MIC: 62.5 µg/mL (≈ 174 µM)

## CC(=O)N1N=C(c2nc(C(C)C)cs2)OC1(C)c1ccc([N+](=O)[O-])cc1 (stereo not given)
Staphylococcus aureus
  MIC: 31.2 µg/mL (≈ 83.5 µM)
Enterococcus faecalis
  MIC: 62.5 µg/mL (≈ 167 µM)
Bacillus subtilis
  MIC: 62.5 µg/mL (≈ 167 µM)
Klebsiella pneumoniae
  MIC: 62.5 µg/mL (≈ 167 µM)
Escherichia coli
  MIC: 16 µg/mL (≈ 42.7 µM)
Pseudomonas aeruginosa
  MIC: 31.2 µg/mL (≈ 83.5 µM)
Saccharomyces cerevisiae
  MIC: 31.2 µg/mL (≈ 83.5 µM)
Candida tropicalis
  MIC: 62.5 µg/mL (≈ 167 µM)
Aspergillus niger
  MIC: 31.2 µg/mL (≈ 83.5 µM)
[1]
  MIC: 125 µg/mL (≈ 334 µM)

## CC(C)c1csc(-c2nnc(-c3ccccc3)o2)n1
Staphylococcus aureus
  MIC: 31.2 µg/mL (≈ 115 µM)
Enterococcus faecalis
  MIC: 16 µg/mL (≈ 59 µM)
Bacillus subtilis
  MIC: 62.5 µg/mL (≈ 230 µM)
Klebsiella pneumoniae
  MIC: 250 µg/mL (≈ 921 µM)
Escherichia coli
  MIC: 125 µg/mL (≈ 461 µM)
Pseudomonas aeruginosa
  MIC: 62.5 µg/mL (≈ 230 µM)
Saccharomyces cerevisiae
  MIC: 62.5 µg/mL (≈ 230 µM)
Candida tropicalis
  MIC: 125 µg/mL (≈ 461 µM)
Aspergillus niger
  MIC: 125 µg/mL (≈ 461 µM)
[1]
  MIC: 31.2 µg/mL (≈ 115 µM)

## CC(C)c1csc(-c2nnc(-c3ccc(Cl)cc3)o2)n1
Staphylococcus aureus
  MIC: 8 µg/mL (≈ 26.2 µM)
Enterococcus faecalis
  MIC: 8 µg/mL (≈ 26.2 µM)
Bacillus subtilis
  MIC: 4 µg/mL (≈ 13.1 µM)
Klebsiella pneumoniae
  MIC: 125 µg/mL (≈ 409 µM)
Escherichia coli
  MIC: 125 µg/mL (≈ 409 µM)
Pseudomonas aeruginosa
  MIC: 125 µg/mL (≈ 409 µM)
Saccharomyces cerevisiae
  MIC: 62.5 µg/mL (≈ 204 µM)
Candida tropicalis
  MIC: 125 µg/mL (≈ 409 µM)
Aspergillus niger
  MIC: 62.5 µg/mL (≈ 204 µM)
[1]
  MIC: 4 µg/mL (≈ 13.1 µM)

## CC(=O)N1N=C(c2nc(C(C)C)cs2)OC1(C)c1ccc(Br)cc1 (stereo not given)
Staphylococcus aureus
  MIC: 16 µg/mL (≈ 39.2 µM)
Enterococcus faecalis
  MIC: 16 µg/mL (≈ 39.2 µM)
Bacillus subtilis
  MIC: 31.2 µg/mL (≈ 76.5 µM)
Klebsiella pneumoniae
  MIC: 16 µg/mL (≈ 39.2 µM)
Escherichia coli
  MIC: 62.5 µg/mL (≈ 153 µM)
Pseudomonas aeruginosa
  MIC: 16 µg/mL (≈ 39.2 µM)
Saccharomyces cerevisiae
  MIC: 31.2 µg/mL (≈ 76.5 µM)
Candida tropicalis
  MIC: 31.2 µg/mL (≈ 76.5 µM)
Aspergillus niger
  MIC: 31.2 µg/mL (≈ 76.5 µM)
[1]
  MIC: 125 µg/mL (≈ 306 µM)

## CC(=O)N1N=C(c2nc(C(C)C)cs2)OC1(C)c1ccc(C)cc1 (stereo not given)
Staphylococcus aureus
  MIC: 125 µg/mL (≈ 364 µM)
Enterococcus faecalis
  MIC: 125 µg/mL (≈ 364 µM)
Bacillus subtilis
  MIC: 16 µg/mL (≈ 46.6 µM)
Klebsiella pneumoniae
  MIC: 31.2 µg/mL (≈ 91 µM)
Escherichia coli
  MIC: 16 µg/mL (≈ 46.6 µM)
Pseudomonas aeruginosa
  MIC: 125 µg/mL (≈ 364 µM)
Saccharomyces cerevisiae
  MIC: 16 µg/mL (≈ 46.6 µM)
Candida tropicalis
  MIC: 31.2 µg/mL (≈ 91 µM)
Aspergillus niger
  MIC: 31.2 µg/mL (≈ 91 µM)
[1]
  MIC: 31.2 µg/mL (≈ 91 µM)

## CC(C)c1csc(-c2nnc(-c3ccc(O)cc3)o2)n1
Staphylococcus aureus
  MIC: 62.5 µg/mL (≈ 218 µM)
Enterococcus faecalis
  MIC: 62.5 µg/mL (≈ 218 µM)
Bacillus subtilis
  MIC: 31.2 µg/mL (≈ 109 µM)
Klebsiella pneumoniae
  MIC: 62.5 µg/mL (≈ 218 µM)
Escherichia coli
  MIC: 62.5 µg/mL (≈ 218 µM)
Pseudomonas aeruginosa
  MIC: 62.5 µg/mL (≈ 218 µM)
Saccharomyces cerevisiae
  MIC: 62.5 µg/mL (≈ 218 µM)
Candida tropicalis
  MIC: 125 µg/mL (≈ 435 µM)
Aspergillus niger
  MIC: 125 µg/mL (≈ 435 µM)
[1]
  MIC: 125 µg/mL (≈ 435 µM)

## CC(C)c1csc(-c2nnc(S)n2/N=C/c2ccc(N(C)C)cc2)n1
Staphylococcus aureus
  MIC: 16 µg/mL (≈ 43 µM)
Enterococcus faecalis
  MIC: 125 µg/mL (≈ 336 µM)
Bacillus subtilis
  MIC: 31.2 µg/mL (≈ 83.9 µM)
Klebsiella pneumoniae
  MIC: 16 µg/mL (≈ 43 µM)
Escherichia coli
  MIC: 16 µg/mL (≈ 43 µM)
Pseudomonas aeruginosa
  MIC: 16 µg/mL (≈ 43 µM)
Saccharomyces cerevisiae
  MIC: 31.2 µg/mL (≈ 83.9 µM)
Candida tropicalis
  MIC: 125 µg/mL (≈ 336 µM)
Aspergillus niger
  MIC: 16 µg/mL (≈ 43 µM)
[1]
  MIC: 125 µg/mL (≈ 336 µM)

## CC(C)c1csc(-c2nnc3sc(-c4ccc([N+](=O)[O-])cc4)nn23)n1
Staphylococcus aureus
  MIC: 125 µg/mL (≈ 336 µM)
Enterococcus faecalis
  MIC: 125 µg/mL (≈ 336 µM)
Bacillus subtilis
  MIC: 16 µg/mL (≈ 43 µM)
Klebsiella pneumoniae
  MIC: 16 µg/mL (≈ 43 µM)
Escherichia coli
  MIC: 125 µg/mL (≈ 336 µM)
Pseudomonas aeruginosa
  MIC: 31.2 µg/mL (≈ 83.9 µM)
Saccharomyces cerevisiae
  MIC: 8 µg/mL (≈ 21.5 µM)
Candida tropicalis
  MIC: 8 µg/mL (≈ 21.5 µM)
Aspergillus niger
  MIC: 16 µg/mL (≈ 43 µM)
[1]
  MIC: 31.2 µg/mL (≈ 83.9 µM)

## Cc1ccc(-c2nn3c(-c4nc(C(C)C)cs4)nnc3s2)cc1
Staphylococcus aureus
  MIC: 125 µg/mL (≈ 366 µM)
Enterococcus faecalis
  MIC: 125 µg/mL (≈ 366 µM)
Bacillus subtilis
  MIC: 62.5 µg/mL (≈ 183 µM)
Klebsiella pneumoniae
  MIC: 250 µg/mL (≈ 732 µM)
Escherichia coli
  MIC: 125 µg/mL (≈ 366 µM)
Pseudomonas aeruginosa
  MIC: 62.5 µg/mL (≈ 183 µM)
Saccharomyces cerevisiae
  MIC: 250 µg/mL (≈ 732 µM)
Candida tropicalis
  MIC: 125 µg/mL (≈ 366 µM)
Aspergillus niger
  MIC: 125 µg/mL (≈ 366 µM)
[1]
  MIC: 31.2 µg/mL (≈ 91.5 µM)
